# Assay results: ChEMBL document CHEMBL3244330, “Structure--activity relationships of n-substituted dopamine and 2-amino-6,7-dihydroxy-1,2,3,4-tetrahydronaphthalene analogues: behavioral effects in lesioned and reserpinized mice” (J Med Chem, 1979)
# Activity calls are given as the source filed them. No cut-off for these calls is given here.
# Experiments:
# Mus musculus [1] = experiment: Postural effect on caudectomized Swiss albino mouse assessed as latency to onset time of asymmetric postural effect at 85 mg/kg, ip; assay type: functional, organism-based; parameters: dose 85 mg/kg
# How it was run: (§1)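 Male Swiss albino Hale-Stoner mice with a right caudectomy made by suction. A lesion was accepted if the mouse responded to apomorphine 4 weeks after surgery. Compounds were dissolved in 0.9% saline and injected ip at random into groups of six, with a maximum dose of 0.348 mmol/kg. 18 mice were used per compound, and mice were retested after 5–6 day intervals. Onset and duration of the asymmetric posture are reported as mean ± SE from six animals.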
# Mus musculus [2] = experiment: Postural effect on caudectomized Swiss albino mouse assessed as time duration of asymmetric posture at 47.6 mg/kg, ip; assay type: functional; settings: route intraperitoneal; how it was run: as §1
# Mus musculus [3] = experiment: Postural effect on caudectomized Swiss albino mouse assessed as time duration of asymmetric posture at 71.4 mg/kg, ip; assay type: functional; settings: route intraperitoneal
# How it was run: (§2)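 Male Swiss albino Hale-Stoner mice given a right caudectomy by suction. The lesion counted as successful if the mice reacted to apomorphine 4 weeks later. Drug was given ip in 0.9% saline, up to 0.348 mmol/kg, to randomised groups of six, with 5-6 days before reuse. Onset and duration of asymmetric posture are reported as mean ± SE from six animals.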
# Mus musculus [4] = experiment: Postural effect on caudectomized Swiss albino mouse assessed as latency to onset time of asymmetric postural effect at 47.6 mg/kg, ip; assay type: functional; settings: route intraperitoneal; how it was run: as §1
# Mus musculus [5] = experiment: Postural effect on caudectomized Swiss albino mouse assessed as latency to onset time of asymmetric postural effect at 23.8 mg/kg, ip; assay type: functional; settings: route intraperitoneal; how it was run: as §1
# Mus musculus [6] = experiment: Reversal of reserpine-induced catalepsy in ip dosed Swiss albino (CD1) mouse; assay type: functional
# How it was run: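 Male Swiss albino CD1 mice, 5 weeks old, got reserpine 5 mg/kg ip, then α-MTM 250 mg/kg ip 17 h later, then the test drug ip 4 h after that. Catalepsy was scored by the rubber-stopper test (time to step off the stopper). At least four doses were used, with ≥8 mice per dose. ED50 was taken from a log-probit plot of percent responders against dose.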
# Mus musculus [7] = experiment: Postural effect on caudectomized Swiss albino mouse assessed as time duration of asymmetric posture at 23.8 mg/kg, ip; assay type: functional; settings: route intraperitoneal; how it was run: as §1
# Mus musculus [8] = experiment: Postural effect on caudectomized Swiss albino mouse assessed as latency to onset time of asymmetric postural effect at 71.4 mg/kg, ip; assay type: functional; settings: route intraperitoneal; how it was run: as §1
# Mus musculus [9] = experiment: Postural effect on caudectomized Swiss albino mouse assessed as time duration of asymmetric posture at 22.6 mg/kg, ip; assay type: functional; settings: route intraperitoneal; how it was run: as §1
# Mus musculus [10] = experiment: Postural effect on caudectomized Swiss albino mouse assessed as time duration of asymmetric posture at 45.2 mg/kg, ip; assay type: functional; settings: route intraperitoneal; how it was run: as §1
# Mus musculus [11] = experiment: Postural effect on caudectomized Swiss albino mouse assessed as latency to onset time of asymmetric postural effect at 67.8 mg/kg, ip; assay type: functional; settings: route intraperitoneal; how it was run: as §1
# Mus musculus [12] = experiment: Postural effect on caudectomized Swiss albino mouse assessed as time duration of asymmetric posture at 67.8 mg/kg, ip; assay type: functional; settings: route intraperitoneal; how it was run: as §2
# Mus musculus [13] = experiment: Postural effect on caudectomized Swiss albino mouse assessed as latency to onset time of asymmetric postural effect at 45.2 mg/kg, ip; assay type: functional; settings: route intraperitoneal; how it was run: as §1
# Mus musculus [14] = experiment: Postural effect on caudectomized Swiss albino mouse assessed as latency to onset time of asymmetric postural effect at 22.6 mg/kg, ip; assay type: functional; settings: route intraperitoneal; how it was run: as §1
# Mus musculus [15] = experiment: Postural effect on caudectomized Swiss albino mouse assessed as latency to onset time of asymmetric postural effect at 91.2 mg/kg, ip; assay type: functional, organism-based; parameters: dose 91.2 mg/kg
# How it was run: (§3)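 Male Swiss albino Hale-Stoner mice with right caudectomy by suction, used if responsive to apomorphine 4 weeks post-lesion. Compound in 0.9% saline given ip, maximum 0.348 mmol/kg. 18 mice per compound in random groups of six, retested after 5–6 day intervals. Onset latency and duration of asymmetric posture recorded; mean ± SE from six animals.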
# Mus musculus [16] = experiment: Postural effect on caudectomized Swiss albino mouse assessed as latency to onset time of asymmetric postural effect at 96.9 mg/kg, ip; assay type: functional; settings: route intraperitoneal; how it was run: as §1
# Mus musculus [17] = experiment: Postural effect on caudectomized Swiss albino mouse assessed as latency to onset time of asymmetric postural effect at 32.3 mg/kg, ip; assay type: functional; settings: route intraperitoneal; how it was run: as §1
# Mus musculus [18] = experiment: Postural effect on caudectomized Swiss albino mouse assessed as time duration of asymmetric posture at 96.9 mg/kg, ip; assay type: functional; settings: route intraperitoneal; how it was run: as §2
# Mus musculus [19] = experiment: Postural effect on caudectomized Swiss albino mouse assessed as time duration of asymmetric posture at 32.3 mg/kg, ip; assay type: functional; settings: route intraperitoneal; how it was run: as §1
# Mus musculus [20] = experiment: Postural effect on caudectomized Swiss albino mouse assessed as latency to onset time of asymmetric postural effect at 64.6 mg/kg, ip; assay type: functional; settings: route intraperitoneal; how it was run: as §1
# Mus musculus [21] = experiment: Postural effect on caudectomized Swiss albino mouse assessed as time duration of asymmetric posture at 64.6 mg/kg, ip; assay type: functional; settings: route intraperitoneal; how it was run: as §2
# Mus musculus [22] = experiment: Postural effect on caudectomized Swiss albino mouse assessed as time duration of asymmetric posture at 107.2 mg/kg, ip; assay type: functional; settings: route intraperitoneal; how it was run: as §3
# Mus musculus [23] = experiment: Postural effect on caudectomized Swiss albino mouse assessed as latency to onset time of asymmetric postural effect at 107.2 mg/kg, ip; assay type: functional; settings: route intraperitoneal; how it was run: as §3
# Mus musculus [24] = experiment: Postural effect on caudectomized Swiss albino mouse assessed as latency to onset time of asymmetric postural effect at 26.8 mg/kg, ip; assay type: functional, organism-based; parameters: dose 26.8 mg/kg; how it was run: as §3
# Mus musculus [25] = experiment: Postural effect on caudectomized Swiss albino mouse assessed as time duration of asymmetric posture at 56 mg/kg, ip; assay type: functional; settings: route intraperitoneal; how it was run: as §2
# Mus musculus [26] = experiment: Postural effect on caudectomized Swiss albino mouse assessed as latency to onset time of asymmetric postural effect at 56 mg/kg, ip; assay type: functional; settings: route intraperitoneal; how it was run: as §1
# Mus musculus [27] = experiment: Postural effect on caudectomized Swiss albino mouse assessed as time duration of asymmetric posture at 28 mg/kg, ip; assay type: functional; settings: route intraperitoneal; how it was run: as §1
# Mus musculus [28] = experiment: Postural effect on caudectomized Swiss albino mouse assessed as latency to onset time of asymmetric postural effect at 28 mg/kg, ip; assay type: functional; settings: route intraperitoneal; how it was run: as §1
# Mus musculus [29] = experiment: Postural effect on caudectomized Swiss albino mouse assessed as latency to onset time of asymmetric postural effect at 68.4 mg/kg, ip; assay type: functional; settings: route intraperitoneal; how it was run: as §1
# Mus musculus [30] = experiment: Postural effect on caudectomized Swiss albino mouse assessed as latency to onset time of asymmetric postural effect at 34.2 mg/kg, ip; assay type: functional; settings: route intraperitoneal; how it was run: as §1
# Mus musculus [31] = experiment: Postural effect on caudectomized Swiss albino mouse assessed as time duration of asymmetric posture at 34.2 mg/kg, ip; assay type: functional; settings: route intraperitoneal; how it was run: as §1
# Mus musculus [32] = experiment: Postural effect on caudectomized Swiss albino mouse assessed as time duration of asymmetric posture at 68.4 mg/kg, ip; assay type: functional; settings: route intraperitoneal; how it was run: as §2
# Mus musculus [33] = experiment: Postural effect on caudectomized Swiss albino mouse assessed as latency to onset time of asymmetric postural effect at 96 mg/kg, ip; assay type: functional, organism-based; parameters: dose 96 mg/kg; how it was run: as §1
# Mus musculus [34] = experiment: Postural effect on caudectomized Swiss albino mouse assessed as latency to onset time of asymmetric postural effect at 120 mg/kg, ip; assay type: functional, organism-based; parameters: dose 120 mg/kg; how it was run: as §1
# Mus musculus [35] = experiment: Postural effect on caudectomized Swiss albino mouse assessed as latency to onset time of asymmetric postural effect at 100.5 mg/kg, ip; assay type: functional, organism-based; parameters: dose 100.5 mg/kg; how it was run: as §1
# Mus musculus [36] = experiment: Postural effect on caudectomized Swiss albino mouse assessed as latency to onset time of asymmetric postural effect at 90.8 mg/kg, ip; assay type: functional, organism-based; parameters: dose 90.8 mg/kg; how it was run: as §1
# Mus musculus [37] = experiment: Postural effect on caudectomized Swiss albino mouse assessed as latency to onset time of asymmetric postural effect at 51.9 mg/kg, ip; assay type: functional, organism-based; parameters: dose 51.9 mg/kg; how it was run: as §3
smiles,measurement,setting,value
CNCCc1ccc(O)c(O)c1,Activity,Mus musculus [1],inactive
CCCN(CCC)CCc1ccc(O)c(O)c1.Cl,Time,Mus musculus [2],13.9 min
same,Time,Mus musculus [3],21.9 min
same,Time,Mus musculus [4],3.7 min
same,Time,Mus musculus [5],1.8 min
same,ED50,Mus musculus [6],16 mg/kg
same,Time,Mus musculus [7],6.2 min
same,Time,Mus musculus [8],3.1 min
CCCCN(C)CCc1ccc(O)c(O)c1.Cl,Time,Mus musculus [9],3.7 min
same,Time,Mus musculus [10],2.3 min
same,Time,Mus musculus [11],3.1 min
same,Time,Mus musculus [12],2.2 min
same,Time,Mus musculus [13],1.3 min
same,ED50,Mus musculus [6],61 mg/kg
same,Time,Mus musculus [14],0.4 min
CCCCN(CCc1ccccc1)CCc1ccc(O)c(O)c1,Activity,Mus musculus [15],inactive
Br.CCCCN(CCCC)C1CCc2cc(O)c(O)cc2C1 (stereo not drawn),Time,Mus musculus [16],4.1 min
same,Time,Mus musculus [17],1 min
same,Time,Mus musculus [18],13.7 min
same,Time,Mus musculus [19],1.6 min
same,Time,Mus musculus [20],5.3 min
same,Time,Mus musculus [21],8.8 min
same,ED50,Mus musculus [6],44 mg/kg
CN(CCc1ccccc1)CCc1ccc(O)c(O)c1.Cl,Time,Mus musculus [22],21.2 min
same,Time,Mus musculus [23],6.9 min
same,ED50,Mus musculus [6],101 mg/kg
same,Activity,Mus musculus [24],inactive
CCCN(CCc1ccc(O)c(O)c1)Cc1ccccc1.Cl,Time,Mus musculus [25],26.6 min
same,Time,Mus musculus [26],5.7 min
same,Time,Mus musculus [27],7.8 min
same,ED50,Mus musculus [6],21 mg/kg
same,Time,Mus musculus [28],5.2 min
CCCCCN(CCC)CCc1ccc(O)c(O)c1.Cl,Time,Mus musculus [29],4.2 min
same,Time,Mus musculus [30],3.7 min
same,Time,Mus musculus [31],17.4 min
same,Time,Mus musculus [32],20.6 min
same,ED50,Mus musculus [6],8.7 mg/kg
CN(C)CCc1ccc(O)c(O)c1,Activity,Mus musculus [33],inactive
CCCN(C)CCc1ccc(O)c(O)c1.Cl,ED50,Mus musculus [6],55 mg/kg
same,Activity,Mus musculus [34],Active
CC(C)CNCCc1ccc(O)c(O)c1,Activity,Mus musculus [35],inactive
CCCCNCCc1ccc(O)c(O)c1,Activity,Mus musculus [36],inactive
Oc1ccc(CCN(CCc2ccccc2)CCc2ccccc2)cc1O,Activity,Mus musculus [37],inactive
